The results in this text go back to ChEMBL document CHEMBL1128557, “Synthesis, antitumor activity, and chemical properties of silaplatin and related platinum (II) and platinum (IV) complexes derived from beta-silyl amines” (J Med Chem, 1995).

Data set [1] has as its system Tumor Cell line. Kind of data set: The compound was evaluated in vitro for the log10 molecular concentration that caused 50 % of 60 human tumor cell line kills. It is filed as ADME, cell-based. In short, it runs like this:
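Human tumor cell lines (leukemia, non-small-cell lung, ovarian, renal) were preincubated 24 h. Platinum complexes were then added as five 10-fold dilutions, 0.01–100 μM, for 48 h, followed by in situ fixation and staining, with solubilized stain read spectrophotometrically. Log LC50 (50% cell kill) was averaged across cell lines within one experiment.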

Data set [2] concerns Tumor Cell line. Kind of data set: Evaluated in vitro for the log10 molecular concentration that caused […] tumor growth of 60 human tumor cell lines. It is filed as functional, cell-based. The procedure, abridged: (§1)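 Cells preincubated 24 h, then exposed to the agent at five 10-fold dilutions (0.01–100 μM for the platinum complexes) for 48 h. Cells fixed in situ and stained; solubilized stain read spectrophotometrically. Panel of leukemia, non-small-cell lung, ovarian and renal lines. Log GI50 or TGI taken per cell line in one experiment, then averaged across lines.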

Data set [3] concerns Tumor Cell line. Kind of data set: Evaluated in vitro for the log10 molecular concentration that caused 50 % inhibition of tumor growth of 60 human tumor cell lines. It is filed as functional, cell-based. The procedure, abridged:
as §1

With CARBOPLATIN [listing 1 of 2 here], the “Log LC50” value in the data set with Tumor Cell line [1] was greater than -3.61.

Broadly, the TGI is the concentration at which net growth stops. As usually defined, the GI50 is the concentration giving 50% growth inhibition. CARBOPLATIN [listing 2 of 2 here] came in with a total growth inhibition concentration (TGI) in the data set on Tumor Cell line [2] of 214 µM. Also, in the data set with Tumor Cell line [3], the GI50 came to 107 µM.

Turning to CISPLATIN [listing 1 of 2 here], in the data set with Tumor Cell line [1], the “Log LC50” value is greater than -3.35.

In turn, CISPLATIN [listing 2 of 2 here] showed a total growth inhibition concentration (TGI) with Tumor Cell line [2] of 33.9 µM. The substance also displayed a GI50 in the data set on Tumor Cell line [3] of 4.47 µM.

Consider “[Bis(aminomethyl)diethylsilane]tetrachloroplatinum(IV)”, for which the “Log LC50” value in the data set with Tumor Cell line [1] is on record as greater than -4.02.
